Sampled rows, rich in hits. Any-hit rate of the full collection: about 5.4%.
Ecoli tolC: growth inhibitors of E. coli tolC mutant, primary screen, strain BW25113 ΔtolC::kan, 384-well; AID 573, 2007; growth inhibition, % at 10 µM (by protocol); actives 2.2% (n = 65,000); OD615;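 active means growth inhibition at or above a cutoff equal to the mean over every tested compound plus 3 SD, cut at about 60% in these data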;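 further: growth measured after 20 h incubation at 37 °C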
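Doses: one dose of 10 µM final / Material: E. coli BW25113 ΔtolC::kan, tolC deletion mutant strain / Buffer or medium: LB with kanamycin 50 µg/mL / Evaluation: percent growth inhibition / Detection: optical density read at 615 nm / Incubation: 37 °C, 20 h exposure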
PostGolgi yeast: phenotypic screen on post-Golgi transport, primary screen; inhibition, % at 10 µM; actives 0.9% (n = 98,000); post-Golgi transport phenotypic cell assay; AID 739, 2007;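 further: yeast cells grown in 1536-well plates; yeast grown about 18 h at 30C before absorbance read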
PostGolgi ctrl: growth inhibition of yeast control strain, primary screen, counter-screen for post-Golgi transport modulator project | efflux-deficient yeast background strain, growth absorbance A615, 16 h | inhibition, % at 10 µM | actives 5% (n = 98,000)
HePTP inhibitor: inhibitors of human HePTP phosphatase, primary screen, biochemical, absorbance, leukemia target | Tyrosine-protein phosphatase non-receptor type 7 (Homo sapiens), P35236 | recombinant HePTP phosphatase activity, OD absorbance | inhibition, % at 20 µM | actives 0.64% (n = 110,000) | AID 521, 2006; in the data active means inhibition above about 50%;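 further: plate controls were vehicle for no effect and reference inhibitor for full effect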
Ecoli WT expand: growth inhibitors of wild-type E. coli, primary screen, strain BW25113, expanded library, OD600 | OD600 absorbance | growth inhibition, % at 100 µM | actives 0.15% (n = 98,000);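 active means growth inhibition above about 50% at one test dose, limit read from the data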;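 further: growth measured after 20 h incubation at 37 °C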
PLAP activator: PLAP enzyme activators, biochemical, luminescence, HTS. purified PLAP enzyme, luminescent substrate read-out; active compounds read high. activation fold at 20 µM. actives 1.2% (n = 96,000); in the data active means activation fold above about 2
Target sequence (P05187 whole entry, looked up): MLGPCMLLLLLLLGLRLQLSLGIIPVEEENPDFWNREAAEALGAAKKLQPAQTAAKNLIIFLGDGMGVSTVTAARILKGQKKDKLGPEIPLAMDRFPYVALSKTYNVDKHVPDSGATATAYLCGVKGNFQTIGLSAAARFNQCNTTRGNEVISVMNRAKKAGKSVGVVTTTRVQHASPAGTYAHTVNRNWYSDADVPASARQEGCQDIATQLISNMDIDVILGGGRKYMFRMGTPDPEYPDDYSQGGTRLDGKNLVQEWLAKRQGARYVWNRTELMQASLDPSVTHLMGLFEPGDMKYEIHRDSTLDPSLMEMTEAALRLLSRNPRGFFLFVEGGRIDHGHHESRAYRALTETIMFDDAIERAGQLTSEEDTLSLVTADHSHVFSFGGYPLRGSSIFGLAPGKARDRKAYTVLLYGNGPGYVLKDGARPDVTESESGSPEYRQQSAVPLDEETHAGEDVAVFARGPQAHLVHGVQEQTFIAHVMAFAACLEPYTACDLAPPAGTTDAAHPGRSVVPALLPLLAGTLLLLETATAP
Starred values were filed as active, the others as inactive. Unless noted, no stated cut-off is given here; in the data, active means inhibition above about 30%; inactive means the rest.

For CCOC(=O)N1CCN(C(=O)COc2ccc(S(=O)(=O)Nc3ccc(OCC)cc3)cc2)CC1 the results were Ecoli tolC 68*, PostGolgi yeast 15, PostGolgi ctrl 5, HePTP inhibitor 1, Ecoli WT expand 0 and PLAP activator 1.2.
CCC(=O)Nc1ccc(S(=O)(=O)N2CCCCCC2)cc1 was read as HePTP inhibitor -10.
CCCc1cc(=O)oc2c(CN3CCCC3)c(O)ccc12 was read as Ecoli tolC 12, PostGolgi yeast 9, PostGolgi ctrl 6, HePTP inhibitor -9, Ecoli WT expand 4 and PLAP activator 1.3.
For CCOP(=O)(OCC)C(OC(N)=O)c1ccc([N+](=O)[O-])cc1 (stereo not given) the results were HePTP inhibitor -6.
Cc1onc(-c2ccccc2Cl)c1C(=O)Nc1nnc(-c2ccc(Cl)cc2Cl)s1 was read as PostGolgi yeast -4, PostGolgi ctrl -1, Ecoli WT expand -14 and PLAP activator 1.3.
Cc1ccc(-c2nnc(Sc3nc4ccccc4o3)c3ccccc23)cc1 was read as PostGolgi yeast -22, PostGolgi ctrl 64* and Ecoli WT expand -14.
Screening CC1CCN(C(=O)Cn2c(=O)n(Cc3ccc4c(c3)OCO4)c(=O)c3ccccc32)CC1 returned Ecoli tolC 14, PostGolgi yeast 12, PostGolgi ctrl 9, HePTP inhibitor -4, Ecoli WT expand -9 and PLAP activator 1.4.
CCOC(=O)NC(NC(=S)Nc1c(C)n(C)n(-c2ccccc2)c1=O)C(Cl)(Cl)Cl (stereo not given) was read as HePTP inhibitor -2.
Screening COc1ccc(-n2nnnc2SCC(=O)Nc2ccc3c(c2)OCCO3)cc1OC returned Ecoli tolC 4, PostGolgi yeast 4, PostGolgi ctrl 7, HePTP inhibitor 8, Ecoli WT expand -4 and PLAP activator 1.2.
For O=[N+]([O-])c1ccc(N2CCN(S(=O)(=O)c3ccccc3)CC2)cc1NCc1cccnc1 the results were PostGolgi yeast -7, PostGolgi ctrl 18, Ecoli WT expand -14 and PLAP activator 0.8.
`COc1ccc2nc(N3CCC(C)CC3)c(C#N)cc2c1` gave Ecoli tolC 97*, PostGolgi yeast 0, PostGolgi ctrl 7, HePTP inhibitor 11, Ecoli WT expand 5 and PLAP activator 1.4.
O=C(CCCSc1nc(-c2ccco2)cc(C(F)(F)F)n1)Nc1ccc2c(c1)OCO2 was read as Ecoli tolC 79*, PostGolgi yeast -1, PostGolgi ctrl 10, HePTP inhibitor -2, Ecoli WT expand -6 and PLAP activator 1.1.
CCCCOC(=O)n1c(SCC(=O)N(CC)CC)nc2ccccc21 was read as Ecoli tolC 41, PostGolgi yeast -6, PostGolgi ctrl 31*, HePTP inhibitor 7, Ecoli WT expand 9 and PLAP activator 1.1.
For CC1CCCCC1NC(=O)c1cncc(Br)c1 (stereo not given) the results were Ecoli tolC 3, PostGolgi yeast -20, PostGolgi ctrl 16, HePTP inhibitor 1, Ecoli WT expand 1 and PLAP activator 0.9.
`Cc1cc(C)cc(OCC(O)CN2CCC(C)CC2)c1` (stereo not given) gave HePTP inhibitor 5.
Screening COC(=O)c1c(NS(=O)(=O)Cc2ccccc2)sc2c1CCCC2 returned PostGolgi yeast -5, PostGolgi ctrl 41*, Ecoli WT expand -4 and PLAP activator 1.5.
`CCOC(=O)c1c(NC(=O)CSc2nnc(CNc3ccc(F)cc3)o2)sc(C)c1C` gave Ecoli tolC 13, PostGolgi yeast -8, PostGolgi ctrl 38*, HePTP inhibitor -5, Ecoli WT expand -14 and PLAP activator 1.6.
Screening N=c1c2c(-c3ccccc3)c(-c3ccccc3)n(Cc3ccco3)c2ncn1Cc1ccco1 returned Ecoli tolC 64*, PostGolgi yeast 91*, PostGolgi ctrl 48*, HePTP inhibitor 8, Ecoli WT expand 18 and PLAP activator 1.2.
CCSc1nnc(NC(=O)c2nn(C(C)C)c(=O)c3ccccc23)s1 was read as Ecoli tolC 38, PostGolgi yeast 7, PostGolgi ctrl 30*, HePTP inhibitor 8, Ecoli WT expand -4 and PLAP activator 1.3.
`O=C(N/N=C/c1c(F)cccc1Cl)c1ccccc1I` gave HePTP inhibitor 6.
For CCCCn1c2nc3ccccc3nc2c2c(=N)oc(C)nc21 the results were Ecoli tolC 18, HePTP inhibitor -3 and PLAP activator 1.8.
`CC(NC(=O)CN(C)Cc1nc2ccccc2c(=O)[nH]1)c1ccccc1` (stereo not given) gave PostGolgi yeast 9, PostGolgi ctrl -9, Ecoli WT expand -4 and PLAP activator 2.3*.
For Cc1ccc(C(=O)NNC(=O)c2ccc(O)cc2)cc1 the results were HePTP inhibitor 6.

From PubChem
